{"data": "Published values pooled from the literature", "target": "Serine/threonine-protein kinase PAK 4 (PAK4, Homo sapiens, UniProt O96013)", "note": "Each line is one published result; the experiments were not run side by side."}
{"SMILES": "COc1ccc2[nH]c3c4[nH]c5ccc(OC)cc5c4c4c(c3c2c1)C(=O)NC4=O", "effect on": "binding", "tested at": "1 µM", "measurement": "remaining binding", "value": "90%"}
{"SMILES": "CCCCC(=O)Nc1ccc(-c2ccc3ncn(CCC)c(=O)c3c2)cn1", "effect on": "binding", "method": "competition with immobilised ligand", "tested at": "0.5 µM", "measurement": "remaining binding", "value": "98%"}
{"SMILES": "C=CC(=O)N1CCC[C@@H](n2nc(-c3ccc(Oc4ccccc4)cc3)c3c(N)ncnc32)C1", "effect on": "enzyme activity", "mode": "inhibitor", "tested at": "1 µM", "measurement": "inhibition", "value": "6%"}
{"SMILES": "Cc1cc(O)c(-c2ccc([C@@H](C)CN(C)C)cc2)c2c1[nH]c(=O)c1sccc12", "effect on": "cell-free assay", "mode": "inhibitor", "tested at": "0.1 µM", "notes": "lysate", "measurement": "inhibition", "value": "-7.15%"}
{"SMILES": "CC(C)S(=O)(=O)c1ccc2nccc(Nc3ccc4sc(C5CCCC5)nc4c3)c2c1", "effect on": "enzyme activity", "mode": "inhibitor", "tested at": "1 µM", "measurement": "activity vs control", "value": "104%"}
{"SMILES": "C1=C/COCc2cc(ccc2OCCN2CCCC2)Nc2nccc(n2)-c2cccc(c2)COC/1", "effect on": "binding", "tested at": "0.1 µM", "measurement": "remaining binding", "value": "94%"}
{"SMILES": "N#Cc1ccc(NC(=O)Nc2ccccc2)cc1", "effect on": "cell-free assay", "method": "competition with immobilised ligand", "tested at": "25 µM", "measurement": "remaining binding", "value": "85%"}
{"SMILES": "C[C@H]1CC[C@H](n2c3cnccc3c3cnc(Nc4ccc5c(n4)CCN(C(=O)CO)C5)nc32)CC1", "effect on": "cell-free assay", "tested at": "1 µM", "measurement": "remaining signal", "value": "92%"}
{"SMILES": "CC#CC(=O)N1CCC[C@H]1c1nc(-c2ccc(C(=O)Nc3ccccn3)cc2)c2c(N)nccn12", "effect on": "enzyme activity", "mode": "inhibitor", "tested at": "1 µM", "measurement": "inhibition", "value": "0%"}
{"SMILES": "COc1ccc2oc(-c3ccc4nc(N)oc4c3)c/c(=N\\c3ccccc3NC(=O)CCN)c2c1", "effect on": "binding", "tested at": "1 µM", "measurement": "remaining binding", "value": "104%"}
